Data published in publication PMC6136352 (Journal of Enzyme Inhibition and Medicinal Chemistry, 2018).

Key:
KG1a cells = assay: MTT cytotoxicity assay, KG1a; assay type: cell-based, human; conditions: for IC50: Homo sapiens, KG-1a, 72 h, read-out: IC50 KG1a
Outline: (§1)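 Exponentially growing leukaemia lines were seeded at 1 × 10⁴ cells/well in supplemented RPMI 1640. After 24 h, test compounds were added over a concentration range for 72 h, with adriamycin as positive control. MTT (5 mg/ml stock) was added for 4 h. Plates were spun at 2000 rpm for 20 min, the supernatant replaced by DMSO, and absorbance read at 570 nm. IC50 was fitted; each value is the mean of three independent experiments.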

HL-60 cells = assay: MTT cytotoxicity assay, HL-60; assay type: cell-based; conditions: Homo sapiens, HL-60, 72 h, read-out: IC50 HL-60
Outline: as §1

[1] = cited from earlier work
[2] = cited from earlier work; remark: listed apart in the source

Row | SMILES | IC50 (KG1a cells) [µM] | drop of activity against KG1a than that against HL-60 (KG1a cells; ratio of IC50 values) [folds] | IC50 (HL-60 cells) [µM] | solubility [1] | stability in acidic and basic conditions [2]
1 | COc1cccc2c1C(=O)c1c(O)c3c(c(O)c1C2=O)C[C@@](O)(C(=O)CO)C[C@@H]3O[C@H]1C[C@H](N)[C@H](O)[C@H](C)O1 [ADR, adriamycin] | 0.75 ± 0.05 | 34 | 0.022 ± 0.005 | – | –
2 | C=C1C(=O)O[C@H]2[C@H]1CC/C(C)=C/CC[C@@]1(C)O[C@@H]21 [PTL, Parthenolide] | 6.1 ± 1.8 | – | 3.8 ± 1.2 | poor solubility | instability in both acidic and basic conditions
